Experimental data from ChEMBL document CHEMBL2401652 (J Med Chem, 2013).
Activity calls are given as the source filed them. The calls are words filed in the database; no cut-off is given here.

Columns and labels:
[1] = test system: PANC-1; assay: Downregulation of total Bid expression in human PANC1 cells at 25 uM after 24 hrs by Western blot analysis; format: functional, cell-based
In short: (§1)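 Cells (1.5 × 10^6) treated 24 h at 25 or 50 μM; 50 μg protein per lane on 10% SDS-PAGE, nitrocellulose, 2% TBS-BSA block, primary antibody overnight at 4 °C, HRP secondary, ECL detection; β-actin loading control; untreated controls in parallel.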

[2] = test system: T98G; assay: Downregulation of Bcl-xL expression in human T98G cells at 25 uM after 24 hrs by Western blot analysis; format: functional, cell-based; in short: as §1
[3] = test system: U-373MG ATCC; assay: Cytotoxicity against human U373MG cells assessed as induction of morphological changes at 30 uM after 12 hrs by phase contrast microscopic analysis; format: functional, cell-based
In short: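 U373MG glioma cells exposed to 30 μM for 3 or 12 h; shape and density examined by phase contrast microscopy against untreated cells.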

[4] = test system: PANC-1; assay: Cytotoxicity against human PANC1 cells assessed as growth inhibition after 24 hrs by MTT assay; format: functional, cell-based
In short: (§2)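 Log-phase cells (1 × 10^4 per well) treated 24 h with 0–30 μM at 37 °C, 5% CO2, in triplicate; MTT added for final 3 h; vehicle 0.15% ethanol; IC50 from three separate days, mean ± SE.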

[5] = test system: PANC-1; assay: Induction of apoptosis in human PANC1 cells assessed as procaspase-9 cleavage at 25 uM after 24 hrs by Western blot analysis; format: functional, cell-based
In short: (§3)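 Cells (1.5 × 10^6) exposed 24 h to compound (25 or 50 μM). 50 μg protein per lane resolved on 10% SDS-PAGE and transferred to nitrocellulose. Membrane blocked in 2% TBS-BSA, then probed with primary antibody overnight at 4 °C and HRP secondary. Detection by ECL, with β-actin as loading control. Untreated control run in parallel.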

[6] = test system: PANC-1; assay: Induction of apoptosis in human PANC1 cells assessed as procaspase-8 cleavage at 25 uM after 24 hrs by Western blot analysis; format: functional, cell-based; in short: as §1
[7] = test system: PANC-1; assay: Induction of apoptosis in human PANC1 cells assessed as procaspase-7 cleavage at 25 uM after 24 hrs by Western blot analysis; format: functional, cell-based; in short: as §1
[8] = Binding affinity to DNA (unknown origin) at 100 uM after 2 hrs by UV-Vis absorption spectroscopic analysis
In short: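 DNA (100 μg/mL; stock 1.0 mg/mL in 50 mM Tris-HCl pH 7.5, 50 mM NaCl) with ligand fixed at 100 μM; incubated at 37 °C, then diluted six-fold; absorbance scanned 220–350 nm at 25 °C, 1 cm quartz cell; 260 nm band monitored.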

[9] = test system: T98G; assay: Induction of apoptosis in human T98G cells assessed as procaspase-8 cleavage at 25 uM after 24 hrs by Western blot analysis; format: functional, cell-based; in short: as §3
[10] = test system: PANC-1; assay: Induction of apoptosis in human PANC1 cells assessed as PARP cleavage at 25 uM after 24 hrs by Western blot analysis; format: functional, cell-based; in short: as §1
[11] = test system: PANC-1; assay: Downregulation of Bcl-xL expression in human PANC1 cells at 25 uM after 24 hrs by Western blot analysis; format: functional, cell-based; in short: as §1
[12] = test system: T98G; assay: Induction of apoptosis in human T98G cells assessed as procaspase-9 cleavage at 25 uM after 24 hrs by Western blot analysis; format: functional, cell-based; in short: as §3
[13] = test system: K562; assay: Cytotoxicity against human K562 cells assessed as growth inhibition after 24 hrs by MTT assay; format: functional, cell-based; in short: as §2
[14] = test system: T98G; assay: Induction of apoptosis in human T98G cells assessed as PARP cleavage at 25 uM after 24 hrs by Western blot analysis; format: functional, cell-based; in short: as §3
[15] = test system: T98G; assay: Downregulation of total Bid expression in human T98G cells at 25 uM after 24 hrs by Western blot analysis; format: functional, cell-based; in short: as §1
[16] = test system: T98G; assay: Induction of apoptosis in human T98G cells assessed as procaspase-7 cleavage at 25 uM after 24 hrs by Western blot analysis; format: functional, cell-based; in short: as §3
[17] = test system: T98G; assay: Induction of apoptosis in human T98G cells assessed as induction of DNA damage at 20 uM after 24 hrs by comet assay relative to untreated control; format: functional
In short: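 T98G cells (1 × 10^5) treated 24 h with 0 or 20 μM. About 20000 cells embedded in 0.5% low-melting agarose and lysed overnight at 4 °C at pH 10. Alkaline electrophoresis (pH 13) for 30 min at 300 mA at 4 °C, then ethidium bromide staining. Tail length (nucleus centre to tail tip) from ≥20 comets, reported as mean ± SD.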

[18] = test system: T98G; assay: Cytotoxicity against human T98G cells assessed as growth inhibition after 24 hrs by MTT assay; format: functional, cell-based; in short: as §2
[19] = test system: A549; assay: Cytotoxicity against human A549 cells assessed as growth inhibition after 24 hrs by MTT assay; format: functional, cell-based; in short: as §2
[20] = test system: HCT-116; assay: Cytotoxicity against human HCT116 cells assessed as growth inhibition after 24 hrs by MTT assay; format: functional, cell-based; in short: as §2

COc1ccc2c(c1)[nH]c1c3c(c(C)cc12)O[C@](C)(CCC=C(C)C)C=C3
Activity [1]: inactive | Activity [2]: inactive | Activity [3]: inactive | growth inhibition (GI) [4]: Active | Activity [5]: inactive | Activity [6]: inactive | Activity [7]: inactive | Activity [8]: Active | Activity [9]: inactive | Activity [10]: inactive | Activity [11]: inactive | Activity [12]: inactive | growth inhibition (GI) [13]: Active | Activity [14]: inactive | Activity [15]: inactive | Activity [16]: inactive | Activity [17]: inactive | growth inhibition (GI) [18]: Active | growth inhibition (GI) [19]: Active | growth inhibition (GI) [20]: Active
